Source: ChEMBL document CHEMBL4020721 (Eur J Med Chem, 2017)

Experiments:
[1] = system: SNU-5; assay: Growth inhibition of human SNU5 cells after 72 hrs by CCK-8 assay; type: functional, cell-based
[2] = target: T1, CYP2D6 (Homo sapiens, UniProt P10635); assay: (§1) Reversible inhibition of CYP2D6 in human liver microsomes at 10 uM after 20 mins in presence of NADPH by LC-MS/MS analysis; type: ADME; conditions: liver microsomes
[3] = target: T2, CYP2C19 (Homo sapiens, UniProt P33261); assay: (§2) Reversible inhibition of CYP2C19 in human liver microsomes at 10 uM after 20 mins in presence of NADPH by LC-MS/MS analysis; type: ADME; conditions: liver microsomes
[4] = target: T3, Cytochrome P450 3A4 (Homo sapiens, UniProt P08684); assay: (§3) Time dependent irreversible inhibition of CYP3A4 in human liver microsomes at 10 uM preincubated with compound followed by NADPH addition by LC-MS/MS analysis; type: ADME; conditions: microsomes, 10 µM
Outline: (§4)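 HLM (0.2 mg/ml) with 10 µM compound were preincubated 0, 5, 10 or 20 min at 37°C with 1 mM NADPH or PBS. Substrate cocktail (halved concentrations) plus NADPH was then added for 10 min. Metabolites were measured by LC-MS/MS. Kobs is the slope of relative activity versus preincubation time.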

[5] = (§5) Drug recovery in rat liver microsomes at 1 uM measured after 30 mins by LC-MS/MS analysis; type: ADME, microsome; conditions: liver microsomes, read-out: Drug recovery
[6] = Intrinsic clearance in rat liver microsomes assessed per mg protein at 1 uM preincubated for 5 mins followed by NADPH addition measured after 5 to 30 mins by LC-MS/MS analysis; type: ADME, microsome; conditions: read-out: CLH
Outline: (§6)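 Microsomes (0.5 mg/ml) with 1 µM compound were preincubated 5 min at 37°C in 100 mM phosphate buffer pH 7.4, then started with 1 mM NADPH. Samples were taken at 0, 5, 10 and 30 min, quenched with acetonitrile/tinidazole and run by LC-MS/MS. CLint = k / microsomal protein concentration. Midazolam was the positive control.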

[7] = system: NCI-H1993; assay: Growth inhibition of human NCI-H1993 cells after 72 hrs by CCK-8 assay; type: functional, cell-based
[8] = Intrinsic clearance in monkey liver microsomes assessed per mg protein at 1 uM preincubated for 5 mins followed by NADPH addition measured after 5 to 30 mins by LC-MS/MS analysis; conditions: liver microsomes; read-out: CLH
[9] = Drug recovery in monkey liver microsomes at 1 uM measured after 30 mins by LC-MS/MS analysis
[10] = target: T4, CYP3A4 (Homo sapiens, UniProt P08684); assay: (§7) Reversible inhibition of CYP3A4 in human liver microsomes at 10 uM after 20 mins in presence of NADPH by LC-MS/MS analysis; type: ADME; conditions: liver microsomes
[11] = Drug recovery in human liver microsomes at 1 uM measured after 30 mins by LC-MS/MS analysis; type: ADME, microsome; conditions: liver microsomes, read-out: Drug recovery
Outline: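 Liver microsomes (0.5 mg/ml) were incubated with 1 µM compound at 37°C in 100 mM phosphate buffer pH 7.4 without NADPH for 30 min. Reactions were quenched with acetonitrile/tinidazole internal standard and analysed by LC-MS/MS. Recovery (%) was taken from the compound/internal standard peak area ratio.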

[12] = target: T5, CYP1A2 (Homo sapiens, UniProt P05177); assay: Reversible inhibition of CYP1A2 in human liver microsomes at 10 uM after 20 mins in presence of NADPH by LC-MS/MS analysis; type: ADME
T5 sequence (P05177 whole entry): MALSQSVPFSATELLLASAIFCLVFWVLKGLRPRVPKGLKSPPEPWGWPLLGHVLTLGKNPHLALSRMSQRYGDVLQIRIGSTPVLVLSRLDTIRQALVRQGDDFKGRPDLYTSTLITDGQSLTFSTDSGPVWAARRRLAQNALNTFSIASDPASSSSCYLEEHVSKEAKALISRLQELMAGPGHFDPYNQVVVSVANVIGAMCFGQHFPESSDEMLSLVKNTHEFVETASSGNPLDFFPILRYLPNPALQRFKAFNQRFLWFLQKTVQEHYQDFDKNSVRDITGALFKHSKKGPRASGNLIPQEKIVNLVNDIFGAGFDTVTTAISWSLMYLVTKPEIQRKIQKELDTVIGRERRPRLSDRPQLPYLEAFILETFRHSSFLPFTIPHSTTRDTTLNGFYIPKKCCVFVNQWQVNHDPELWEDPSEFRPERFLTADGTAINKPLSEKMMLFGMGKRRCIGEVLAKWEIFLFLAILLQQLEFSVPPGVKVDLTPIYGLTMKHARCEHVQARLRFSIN

[13] = target: T6, CYP2C9 (Homo sapiens, UniProt P11712); assay: (§8) Reversible inhibition of CYP2C9 in human liver microsomes at 10 uM after 20 mins by in presence of NADPH LC-MS/MS analysis; type: ADME; conditions: liver microsomes
[14] = Intrinsic clearance in human liver microsomes assessed per mg protein at 1 uM preincubated for 5 mins followed by NADPH addition measured after 5 to 30 mins by LC-MS/MS analysis; type: ADME, microsome; conditions: read-out: CLH; outline: as §6
[15] = target: T7, Cytochrome P450 2D6 (Homo sapiens, UniProt P10635); assay: (§9) Time dependent irreversible inhibition of CYP2D6 in human liver microsomes at 10 uM preincubated with compound followed by NADPH addition by LC-MS/MS analysis; type: ADME; conditions: microsomes, 10 µM; outline: as §4
[16] = system: Liver; assay: as §5; type: ADME, microsome; conditions: microsomes, 0.5 h, 1 µM
[17] = target: T8, Cytochrome P450 2C9 (Homo sapiens, UniProt P11712); assay: (§10) Time dependent irreversible inhibition of CYP2C9 in human liver microsomes at 10 uM preincubated with compound followed by NADPH addition by LC-MS/MS analysis; type: ADME; conditions: microsomes, 10 µM; outline: as §4
[18] = target: Cytochrome P450 1A2 (Homo sapiens, UniProt P05177); assay: (§11) Time dependent irreversible inhibition of CYP1A2 in human liver microsomes at 10 uM preincubated with compound followed by NADPH addition by LC-MS/MS analysis; type: ADME; conditions: microsomes, 10 µM; outline: as §4
[19] = target: Hepatocyte growth factor receptor (Homo sapiens, UniProt P08581); assay: Inhibition of c-MET (unknown origin) using TK substrate-biotin peptide as substrate preincubated for 5 to 10 mins followed by ATP addition measured after 30 mins by HTRF assay
[20] = system: Rattus norvegicus; assay: Oral bioavailability in Sprague-Dawley rat plasma at 6 mg/kg by UPLC-MS/MS analysis; type: ADME, organism-based; conditions: in vivo
Outline: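 Male Sprague-Dawley rats (180-220 g) were fasted overnight with free access to water. Dosing was intravenous (n=2) or oral at 6 mg/kg (n=3). Heparinized blood was drawn from 0 to 1440 min. Plasma was frozen at -20°C, then precipitated with acetonitrile containing internal standard, centrifuged and analysed by UPLC-MS/MS.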

[21] = target: T1, CYP2D6; assay: as §9; type: ADME; conditions: liver microsomes; outline: as §4
[22] = target: T7, Cytochrome P450 2D6; assay: as §1; type: ADME; conditions: microsomes, 20 min, 10 µM
[23] = target: Cytochrome P450 2C19 (Homo sapiens, UniProt P33261); assay: as §2; type: ADME; conditions: microsomes, 20 min, 10 µM
[24] = target: T2, CYP2C19; assay: Time dependent irreversible inhibition of CYP2C19 in human liver microsomes at 10 uM preincubated with compound followed by NADPH addition by LC-MS/MS analysis; type: ADME; outline: as §4
[25] = target: T4, CYP3A4; assay: as §3; type: ADME; conditions: liver microsomes; outline: as §4
[26] = target: T3, Cytochrome P450 3A4; assay: as §7; type: ADME; conditions: microsomes, 20 min, 10 µM
[27] = target: T6, CYP2C9; assay: as §10; type: ADME; conditions: liver microsomes; outline: as §4
[28] = target: T8, Cytochrome P450 2C9; assay: as §8; type: ADME; conditions: microsomes, 20 min, 10 µM
[29] = target: T5, CYP1A2; assay: as §11; type: ADME; conditions: liver microsomes; outline: as §4

T1 sequence (P10635 whole entry): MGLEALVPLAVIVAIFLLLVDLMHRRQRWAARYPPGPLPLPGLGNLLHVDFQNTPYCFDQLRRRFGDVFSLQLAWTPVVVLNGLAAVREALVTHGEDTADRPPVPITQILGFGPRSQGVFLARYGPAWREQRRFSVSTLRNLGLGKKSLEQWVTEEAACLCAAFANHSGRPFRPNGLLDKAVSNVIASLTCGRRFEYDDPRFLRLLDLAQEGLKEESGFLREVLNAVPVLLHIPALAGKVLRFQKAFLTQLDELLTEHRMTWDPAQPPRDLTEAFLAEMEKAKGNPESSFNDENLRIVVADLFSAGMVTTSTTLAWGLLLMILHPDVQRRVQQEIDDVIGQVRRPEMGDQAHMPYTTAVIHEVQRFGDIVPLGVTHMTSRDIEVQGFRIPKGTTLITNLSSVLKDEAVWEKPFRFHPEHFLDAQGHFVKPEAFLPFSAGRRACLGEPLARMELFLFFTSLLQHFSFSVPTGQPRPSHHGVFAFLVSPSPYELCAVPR
T6 sequence (P11712 whole entry): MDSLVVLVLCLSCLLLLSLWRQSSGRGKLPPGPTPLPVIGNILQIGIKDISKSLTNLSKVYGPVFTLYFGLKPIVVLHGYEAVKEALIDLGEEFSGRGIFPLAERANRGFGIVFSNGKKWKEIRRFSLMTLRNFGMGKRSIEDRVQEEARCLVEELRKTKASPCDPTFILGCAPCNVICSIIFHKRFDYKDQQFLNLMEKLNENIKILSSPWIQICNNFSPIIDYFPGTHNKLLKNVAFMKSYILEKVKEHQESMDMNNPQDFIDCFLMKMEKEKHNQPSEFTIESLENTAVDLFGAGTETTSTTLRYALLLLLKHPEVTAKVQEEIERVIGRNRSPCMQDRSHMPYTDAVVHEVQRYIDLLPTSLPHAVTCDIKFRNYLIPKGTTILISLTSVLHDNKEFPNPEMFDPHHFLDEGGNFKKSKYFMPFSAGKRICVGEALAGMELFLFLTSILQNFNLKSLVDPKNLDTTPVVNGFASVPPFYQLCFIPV
T2 sequence (P33261 whole entry): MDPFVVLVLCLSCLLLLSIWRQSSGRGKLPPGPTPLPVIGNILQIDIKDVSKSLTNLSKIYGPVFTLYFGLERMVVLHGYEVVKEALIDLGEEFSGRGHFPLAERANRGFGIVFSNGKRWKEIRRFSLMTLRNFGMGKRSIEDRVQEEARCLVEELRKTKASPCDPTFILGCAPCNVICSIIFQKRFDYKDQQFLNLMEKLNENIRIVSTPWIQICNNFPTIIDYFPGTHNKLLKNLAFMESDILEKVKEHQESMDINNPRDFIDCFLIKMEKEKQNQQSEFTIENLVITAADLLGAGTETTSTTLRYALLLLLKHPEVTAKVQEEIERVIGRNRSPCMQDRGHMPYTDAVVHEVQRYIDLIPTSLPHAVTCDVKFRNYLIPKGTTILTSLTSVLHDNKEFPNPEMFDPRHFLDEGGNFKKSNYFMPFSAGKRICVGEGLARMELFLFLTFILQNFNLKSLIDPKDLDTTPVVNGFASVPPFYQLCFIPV
T3 sequence (P08684 whole entry): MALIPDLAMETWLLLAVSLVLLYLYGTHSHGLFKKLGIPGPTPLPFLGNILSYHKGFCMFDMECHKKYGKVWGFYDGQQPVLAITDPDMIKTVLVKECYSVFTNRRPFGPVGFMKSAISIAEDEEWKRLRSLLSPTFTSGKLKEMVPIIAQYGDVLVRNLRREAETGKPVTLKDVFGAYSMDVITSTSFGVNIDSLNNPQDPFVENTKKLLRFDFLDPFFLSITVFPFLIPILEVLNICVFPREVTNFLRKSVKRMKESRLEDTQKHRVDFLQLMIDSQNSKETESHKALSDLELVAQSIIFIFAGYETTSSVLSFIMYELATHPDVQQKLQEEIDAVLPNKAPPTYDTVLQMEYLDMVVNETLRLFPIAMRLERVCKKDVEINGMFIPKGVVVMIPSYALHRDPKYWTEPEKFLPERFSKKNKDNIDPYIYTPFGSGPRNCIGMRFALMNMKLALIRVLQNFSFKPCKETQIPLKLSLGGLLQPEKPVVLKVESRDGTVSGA
T4 sequence (P08684 whole entry): as above
T7 sequence (P10635 whole entry): as the sequence (P10635 whole entry) above
T8 sequence (P11712 whole entry): as the sequence (P11712 whole entry) above
Sequence of Hepatocyte growth factor receptor (P08581 whole entry): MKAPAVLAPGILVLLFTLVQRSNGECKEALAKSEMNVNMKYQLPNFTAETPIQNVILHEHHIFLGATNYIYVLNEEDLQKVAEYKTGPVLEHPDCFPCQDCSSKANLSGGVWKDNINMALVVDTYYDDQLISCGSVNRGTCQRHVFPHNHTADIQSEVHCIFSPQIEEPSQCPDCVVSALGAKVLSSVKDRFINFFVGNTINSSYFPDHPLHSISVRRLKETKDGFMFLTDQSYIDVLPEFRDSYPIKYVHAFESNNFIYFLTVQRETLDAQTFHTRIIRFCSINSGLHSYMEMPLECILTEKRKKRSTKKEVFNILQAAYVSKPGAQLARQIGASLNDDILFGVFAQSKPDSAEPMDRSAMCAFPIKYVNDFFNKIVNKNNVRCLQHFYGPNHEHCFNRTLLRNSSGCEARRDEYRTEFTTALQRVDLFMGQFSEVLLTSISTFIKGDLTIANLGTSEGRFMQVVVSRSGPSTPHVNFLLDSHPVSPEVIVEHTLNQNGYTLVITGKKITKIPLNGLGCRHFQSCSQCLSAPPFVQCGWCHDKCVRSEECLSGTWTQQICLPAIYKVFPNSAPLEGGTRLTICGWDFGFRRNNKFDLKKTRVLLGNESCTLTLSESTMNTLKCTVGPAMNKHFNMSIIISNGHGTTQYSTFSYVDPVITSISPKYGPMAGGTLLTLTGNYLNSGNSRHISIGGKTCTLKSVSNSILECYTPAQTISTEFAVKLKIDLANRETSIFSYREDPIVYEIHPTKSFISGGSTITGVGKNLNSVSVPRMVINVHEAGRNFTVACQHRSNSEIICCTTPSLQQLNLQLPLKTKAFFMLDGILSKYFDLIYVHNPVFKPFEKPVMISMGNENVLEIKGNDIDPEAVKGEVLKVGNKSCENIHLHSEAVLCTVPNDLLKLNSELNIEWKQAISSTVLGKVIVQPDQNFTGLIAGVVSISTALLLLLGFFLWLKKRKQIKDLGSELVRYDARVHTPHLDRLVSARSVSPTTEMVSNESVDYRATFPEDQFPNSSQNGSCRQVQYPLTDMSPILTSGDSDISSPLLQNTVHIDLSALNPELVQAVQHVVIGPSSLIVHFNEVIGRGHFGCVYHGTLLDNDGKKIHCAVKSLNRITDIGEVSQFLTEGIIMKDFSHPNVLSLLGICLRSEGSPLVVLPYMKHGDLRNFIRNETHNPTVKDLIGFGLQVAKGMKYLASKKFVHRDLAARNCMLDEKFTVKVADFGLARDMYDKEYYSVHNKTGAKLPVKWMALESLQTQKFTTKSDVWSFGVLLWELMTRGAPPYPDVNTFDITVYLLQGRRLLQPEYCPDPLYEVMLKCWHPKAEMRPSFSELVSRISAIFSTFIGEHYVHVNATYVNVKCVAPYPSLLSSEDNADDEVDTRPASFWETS
Sequence of Cytochrome P450 2C19 (P33261 whole entry): as the sequence (P33261 whole entry) above

Structure (SMILES) | IC50 ([1]; Homo sapiens, SNU-5, 72 h) | inhibition at 20 min, 10 µM [2] | inhibition at 20 min, 10 µM [3] | TDI [4] | remaining at 0.5 h, 1 µM [5] | microsomal CLint at 1 µM [6] | IC50 ([7]; Homo sapiens, NCI-H1993, 72 h) | microsomal CLint at 1 µM [8] | remaining at 0.5 h, 1 µM [9] | inhibition at 20 min, 10 µM [10] | remaining at 0.5 h, 1 µM [11] | inhibition at 20 min, 10 µM [12] | inhibition at 20 min, 10 µM [13] | microsomal CLint at 1 µM [14] | other results
CC(c1c(F)cc2ncc(-c3cnn(C)c3)cc2c1F)n1nnc2ncc(-c3ccc(C(N)=O)c(F)c3)nc21 (configuration not stated) | 0.4 nM | < 50% | < 50% | Active | 94% | 12 µL/min/mg | 0.4 nM | 50 µL/min/mg | 99% | < 50% | 97% | < 50% | < 50% | 11 µL/min/mg | 
CC(c1ccc2ncc(-c3cnn(C)c3)cc2c1)n1nnc2ncc(-c3ccc(C(N)=O)c(F)c3)nc21 (configuration not stated) | 0.7 nM | < 50% | < 50% | Active |  | 10 µL/min/mg | 0.9 nM | 30 µL/min/mg | 98% | < 50% | 120% | < 50% | < 50% | 3 µL/min/mg | TDI [15]: Active; Drug recovery [16]: 128%; TDI [17]: Active; TDI [18]: Active
CC(c1cc2cc(-c3cnn(C)c3)cnc2cc1F)n1nnc2ncc(-c3cnn(CCO)c3)nc21 (single isomer, unassigned; enantiomer 1) |  |  |  |  |  |  |  |  |  |  |  |  |  |  | IC50 ([1]; snu-5): 0.8 nM; IC50 [19]: 0.68 nM; IC50 ([7]; nci-h1993): 0.7 nM; F [20]: 8.6%
CC(c1c(F)cc2ncc(-c3cnn(C)c3)cc2c1F)n1nnc2ncc(-c3ccncc3)nc21 (configuration not stated) | 1.2 nM |  |  |  | 98% | 26 µL/min/mg | 0.2 nM | 106 µL/min/mg | 99% |  | 101% |  |  | 9 µL/min/mg | inhibition at 10 µM [21]: < 50%; inhibition (INH) [22]: Active; inhibition (INH) [23]: Active; inhibition at 10 µM [24]: < 50%; inhibition at 10 µM [25]: < 50%; inhibition (INH) [26]: Active; inhibition at 10 µM [27]: < 50%; inhibition (INH) [28]: Active; inhibition at 10 µM [29]: < 50%
